Experimental data gathered from unrelated publications.
Compare with care: the assays were run in different laboratories.

SMILES | target or system | test | system | conditions | endpoint | value
CN[C@H](CC(C)C)C(=O)N[C@H]1C(=O)N[C@@H](CC(N)=O)C(=O)N[C@H]2C(=O)N[C@H]3C(=O)N[C@H](C(=O)N[C@H](C(=O)O)c4cc(O)cc(O)c4-c4cc3ccc4O)[C@H](O)c3ccc(c(Cl)c3)Oc3cc2cc(c3O[C@@H]2O[C@H](CO)[C@@H](O)[C@H](O)[C@H]2O[C@H]2C[C@](C)(N)[C@H](O)[C@H](C)O2)Oc2ccc(cc2Cl)[C@H]1O | Enterobacter cloacae | microbial growth, broth dilution | ATCCBAA1143 |  | MIC | > 64 µg/mL
CO[C@H]1/C=C/O[C@@]2(C)Oc3c(C)c(O)c4c(O)c(c(/C=N/N5CCN(C)CC5)c(O)c4c3C2=O)NC(=O)/C(C)=C\C=C\[C@H](C)[C@H](O)[C@@H](C)[C@@H](O)[C@@H](C)[C@H](OC(C)=O)[C@@H]1C | Vero | cell growth or viability |  | 18 h | IC50 | 120 µg/mL
CCCCCOc1ccc(-c2cc(-c3ccc(C(=O)N[C@H]4C[C@@H](O)[C@@H](O)NC(=O)[C@@H]5[C@@H](O)[C@@H](C)CN5C(=O)[C@H]([C@H](O)CC(N)=O)NC(=O)[C@H]([C@H](O)[C@@H](O)c5ccc(O)c(OS(=O)(=O)O)c5)NC(=O)[C@@H]5C[C@@H](O)CN5C(=O)[C@H]([C@@H](C)O)NC4=O)cc3)no2)cc1 | Candida dubliniensis | biofilm formation |  | 16 µg/mL | inhibition | 42%
COc1cccc(Oc2ccccc2NC(=O)CNC(=O)c2cccc3ccccc23)c1 | HL-60 | cell growth or viability |  | 48 h | GI50 | 0.0813 µM
Nc1cc(Br)c(Br)cc1N | ME-180 | cell growth or viability |  | 72 h | IC50 | 75 µM
CN1C[C@H](C(=O)N[C@]2(C)O[C@@]3(O)[C@@H]4CCCN4C(=O)[C@H](Cc4ccccc4)N3C2=O)C=C2c3cccc4[nH]cc(c34)C[C@H]21 | NCI-H1299 | cell growth or viability, MTT |  | 72 h | EC50 | ~25 µM
CC1CCN(CCCN2/C(=C/c3cc[n+](C)c4ccccc34)Sc3ccccc32)CC1.[I-] | Enterobacter cloacae | microbial growth, broth dilution | ATCCBAA1143 |  | MIC | > 64 µg/mL
Nc1cc(Cl)c(Cl)cc1N | ME-180 | cell growth or viability |  | 72 h | IC50 | 100 µM
